Data set [1] is described as follows: Half life in Sprague-Dawley rat at 3 mg/kg, iv. Format: ADME, organism-based. Also on record: dose 3 mg/kg, route intravenous. To be noted: in vivo. Summed up:
(§1)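 Cannulated male Sprague-Dawley rats, fasted overnight, given a single 3 mpk dose at t = 0. The iv vehicle was 20% microemulsion/80% DI water and the po vehicle CMC/tween in DI water. Plasma was analysed for parent compound by LC/MS-MS, and exposure, half-life, Vd, clearance and bioavailability were calculated.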

Data set [2] relates to Rattus norvegicus. Briefly: Antiinflammatory activity in po dosed Lewis rat collagen-induced arthritis model assessed as reduction in ankle diameter administered for 15 days measured during compound dosing. The data set is classed as functional, organism-based. Summed up:
(§2)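 Female Lewis rats received collagen injected at the tail base, and disease developed over 14 d. Responding rats (groups of n = 10) were then dosed orally once daily for the next 15 d. Ankle/paw diameter was measured throughout the live phase and summarised as AUC. Hindpaw histology was scored blind from 0 (normal) to 5 (vehicle-level). Statistics used Student's t test vs vehicle, p < 0.01.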

Data set [3] is described as follows: Oral bioavailability in Sprague-Dawley rat at 3 mg/kg. The data set is classed as ADME, organism-based. To be noted: in vivo. The method, boiled down: as §1
For data set [4], the system named is Rattus norvegicus. Briefly: Antiinflammatory activity in Lewis rat collagen-induced arthritis model assessed as reduction of cartilage damage at 30 mg/kg, po administered for 15 days. Also on record: dose 30 mg/kg. The data set is classed as functional, organism-based. The method, boiled down: as §2
Data set [5] deals with Rattus norvegicus. Kind of data set: Antiinflammatory activity in Lewis rat collagen-induced arthritis model assessed as reduction of paw diameter AUC at 3 to 30 mg/kg, po administered for 15 days measured during compound dosing. Format: functional, organism-based. Summed up: as §2
The nature of data set [6]: Volume of distribution in Sprague-Dawley rat at 3 mg/kg, iv. Format: ADME, organism-based. Also on record: dose 3 mg/kg, route intravenous. To be noted: in vivo. The method, boiled down: as §1
For data set [7], the system named is Rattus norvegicus. Briefly: Antiinflammatory activity in po dosed Sprague-Dawley rat assessed as inhibition of carrageenan-induced IL-1beta secretion incubated for 2 hrs prior to carrageenan challenge measured after 5 hrs by ELISA. Format: functional. Summed up: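 Male Sprague-Dawley rats (n = 5/group) were dosed at t = 0, and carrageenan was injected into the rear footpad at 2 h. At 5 h the animals were euthanised and the hindpaws weighed to measure edema. Paw exudate was assayed for IL-1β by ELISA.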
(In general: In an ELISA, binding on a coated surface is turned into a signal by an enzyme label.)

From ChEMBL document CHEMBL3120138, “Glucocorticoid receptor modulators informed by crystallography lead to a new rationale for receptor selectivity, function, and implications for structure-based design” (J Med Chem, 2014) come the findings set out here.

Molecules are shown by their SMILES. Active and inactive are the calls of the source. The calls are words filed in the database; no cut-off is given here.

The half-life is how long it takes for the measured level to halve. Broadly, the bioavailability is dose-corrected exposure relative to a reference, in per cent. Read a low bioavailability as little systemic uptake. What is called Vd is a proportionality between amount in the body and measured concentration, not a real space. Higher therefore signals extensive tissue distribution. The ED50 is the dose at which the effect has come halfway, by size or by number of responders. For `CC/C(=C1\c2ccccc2OCc2cccc(OC)c21)c1cccc(NS(C)(=O)=O)c1`, the half-life in data set [1] was 1.4 h. Also, in the data set on Rattus norvegicus [2], the Activity entry is “Dose-dependent effect”. In addition, the bioavailability in data set [3] amounted to 100%. The result in the data set with Rattus norvegicus [4] and with Rattus norvegicus [5] was Active. The molecule also yielded a Vd in data set [6] of 7 L/kg. Moreover, the ED50 in the data set on Rattus norvegicus [7] was determined as 1.7 mg/kg.
